Active and inactive are the calls of the source. The calls are words filed in the database; no cut-off is given here.
Legend:
[1] = test system: SK-OV-3; assay: Photocytotoxicity in human SKOV3 cells assessed as cell death incubated for 6 hrs followed by PDT-1200 light irradiation at 20 J/cm2 measured after 16 hrs using liposome-encapsulated compound by MTT assay; assay type: functional, cell-based; conditions: SK-OV-3, light or radiation study
Procedure, shortened: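 Photosensitizer was loaded into egg phosphatidylcholine/DOPE liposomes (mole ratio EPC:DOPE:PS 70:25:5). Loaded PS was quantified by absorbance in DMSO against standard curves. SK-OV-3 cells were treated and irradiated at 20 J cm^-2, with a dark plate as the control. Viability was read by MTT. IC50 was taken as the PS concentration killing 50% of cells. Triplicate.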

[2] = test system: SK-OV-3; assay: Photocytotoxicity in human SKOV3 cells assessed as cell death at 0.1 to 1 uM incubated for 6 hrs followed by PDT-1200 light irradiation at 20 J/cm2 measured after 16 hrs by MTT assay; assay type: functional, cell-based
Procedure, shortened: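 Free photosensitizer, not encapsulated in liposomes, was added to SK-OV-3 cells. The cells were then exposed to light at 20 J cm^-2, a dose chosen from a preliminary light-dose series. A dark plate served as the control. Viability was read by MTT, and IC50 was taken as the PS concentration killing 50% of cells. Each light treatment was done in triplicate.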

[3] = Dark toxicity in human SKOV3 cells assessed as cell death at 0.1 to 1 uM incubated for 6 hrs using liposome-encapsulated compound by MTT assay; assay type: cell-based; conditions: sk-ov-3, 6 h
Procedure, shortened: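 Liposomes of egg phosphatidylcholine, DOPE and photosensitizer at mole ratio 70:25:5. The PS content of the liposomes was estimated from absorbance after dissolving them in DMSO, read against standard curves of each pure PS in DMSO. Treated SK-OV-3 plates were kept shielded from all light, including stray light, as the dark control. Viability was read by MTT. Triplicate.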

Compound	IC50 [1]	Activity [2]	Activity [3]
C=Cc1c(C)c2cc3nc(c(CC(=O)O)c4[nH]c(cc5nc(cc1[nH]2)C(C)=C5CC)c(C)c4C(=O)O)[C@@H](CCC(=O)O)[C@@H]3C [CHLORIN E6]	390 nM		
CC1=C(I)C(/C=C/c2ccccc2OCc2ccccn2)=[N+]2C1=C(c1ccc([N+](=O)[O-])cc1)c1c(C)c(I)c(/C=C/c3ccccc3OCc3ccccn3)n1[B-]2(F)F	650 nM	inactive	Non-Toxic
COc1cc(/C=C/C2=[N+]3C(=C(c4ccc([N+](=O)[O-])cc4)c4c(C)c(I)c(/C=C/c5cc(OC)c(OC)cc5[N+](=O)[O-])n4[B-]3(F)F)C(C)=C2I)c([N+](=O)[O-])cc1OC	860 nM	inactive	Non-Toxic
COc1ccc(/C=C/C2=[N+]3C(=C(c4ccc([N+](=O)[O-])cc4)c4c(C)c(I)c(/C=C/c5ccc(OC)c(OC)c5)n4[B-]3(F)F)C(C)=C2I)cc1OC	350 nM	inactive	Non-Toxic
COc1ccc(/C=C/C2=[N+]3C(=C(c4ccccc4)c4c(C)c(I)c(/C=C/c5ccc(OC)c(OC)c5)n4[B-]3(F)F)C(C)=C2I)cc1OC	880 nM	inactive	Non-Toxic
